High-throughput results (PubChem)
FN deposition inh – fibronectin deposition inhibition; AID 743247; hit rate 0.086% among 350,000; AH1F fibroblasts, Alexa488-fibronectin deposition fluorescence, overnight; inhibition, % at 12.6 µM;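 active = mean inhibition across replicates of 30% or more, regardless of how many single replicates reach that level; inconclusive = mean under 30% yet at least half of replicates reach 30%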;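 also: positive control wells lacked labelled fibronectin entirely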
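Test system: AH1F fibroblast monolayer depositing Alexa488-labelled fibronectin into matrix. Input: 10000 cells per well. Technique: fluorescence, ex 485 nm, em 525 nm. Buffer or medium: DMEM plus 2% serum, read in PBS. Timing: 1 h cell adhesion before compound, then overnight fibronectin incubation. Compound: single dose, pinned. Read-out basis: inhibition from reduced deposited-fibronectin fluorescence.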
DENV2 CPE rescue – DENV2-induced cell death inhibition | DENV2-infected cells, cytopathic effect rescue, plate reader | CPE inhibition, % at 9.99 µM | hit rate 1.7% among 350,000 | AID 651640; in the data active = CPE inhibition above about 20%, passing the limit was not always enough; inconclusive = no clear call, values can overlap the other calls; tested in BHK-21 cells;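 also: 0% = median of neutral control wells and 100% = median of positive control wells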
CaV13 ICDI inh – Primary screen for inhibitors of IQ motif and Ca2+-dependent inactivation inhibitor domain binding in CACNA1D, Förster resonance energy transfer in living cells, …. HEK cells, CFP/YFP FRET ICDI-IQ, plate reader, 10 min; percent FRET-ratio fall versus neutral wells. inhibition, % at 12.3 µM. hit rate 0.098% among 340,000;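 active = mean replicate inhibition of at least 30% and at least 1% of replicates passing that level; inconclusive = only one of the two criteria is met; inactive = neither criterion is met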;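 also: 0% = median of the neutral control wells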
Casp6 inh – blocks human caspase-6 cleavage activity. P55212. purified caspase-6, Z-VEID-R110 cleavage fluorescence. inhibition, % at 12.5 µM. hit rate 0.53% among 350,000. AID 686996;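 active = mean inhibition across replicates at least about 35%, with every replicate also reaching that limit, limit read from the data; inconclusive = only one of the two criteria met; inactive = neither criterion met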;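 also: 0% = median of neutral control wells and 100% = no fluorescence left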
Target sequence (P55212 24-179 limits assumed): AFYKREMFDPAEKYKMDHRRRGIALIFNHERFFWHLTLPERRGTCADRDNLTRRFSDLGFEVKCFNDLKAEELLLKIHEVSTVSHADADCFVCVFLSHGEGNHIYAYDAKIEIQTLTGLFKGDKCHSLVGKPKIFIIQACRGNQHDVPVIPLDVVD
Target sequence (P55212 194-293 limits assumed): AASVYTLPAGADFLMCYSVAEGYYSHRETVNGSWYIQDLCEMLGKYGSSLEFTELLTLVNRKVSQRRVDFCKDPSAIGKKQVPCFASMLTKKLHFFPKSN
XiGFP reactiv – X-chromosome reactivation activator | AID 743238 | activation, % at 7.58 µM | hit rate 0.055% among 360,000 | XiGFP mouse fibroblasts, % GFP-positive cells imaging, 3 d; cells co-treated with 5-aza-dC sensitizer; scaled so ellipticine positive control = 100%;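 active = mean normalized replicate activation at least 10% and every replicate at or above 10%; inconclusive = only one of the two criteria met; inactive = mean below 10% and not all replicates reach 10%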;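 also: 0% = median of on-plate neutral control wells and 100% = ellipticine 6 µM median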
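Material: XiGFP fibroblasts, SV40-immortalized; Buffer or medium: DMEM containing 5-aza-dC; Compound dosing: single point; Times: 3 days compound exposure.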
* hit, by the source's call; ? = inconclusive; / = not tested or not shown. In the library only some 2% were active in any assay of this set; here they are far more common.

SMILES	FN deposition inh	DENV2 CPE rescue	CaV13 ICDI inh	Casp6 inh	XiGFP reactiv
C[C@@H]1CN([C@@H](C)CO)C(=O)c2cc(NC(=O)Nc3ccc(C(F)(F)F)cc3)ccc2O[C@@H](C)CCCCO[C@@H]1CN(C)Cc1ccccc1	-4	127*	/	-3	0
N#CC1=C(N)Oc2c(ccc3cccnc23)C1c1ccccc1 (stereo not drawn)	36*	4	-6	10	0
CO[C@H]1CN(C)C(=O)c2cc(NC(=O)C3CC3)ccc2OC[C@H](C)N(C(=O)CN(C)C)C[C@@H]1C	5	-10	/	1	0
O=C(NCC(c1cccs1)N1CCOCC1)C1CCN(S(=O)(=O)c2ccccc2C(F)(F)F)CC1 (stereo not drawn)	/	61*	/	1	0
N#C[C@@H]1[C@H](c2ccc(C#Cc3ccccc3F)cc2)[C@@H](CO)N1C(=O)C1CCC1	-14	-8	/	3	0
O=C(C[C@@H]1CC[C@H]2[C@@H](COC[C@@H](O)CN2C(=O)c2cc(Cl)cc(Cl)c2)O1)N1CCc2ccccc2C1	-9	2	/	-4	0
CC(C)NC(=O)N(C)C[C@H]1OCCCC[C@H](C)Oc2ccc(NS(=O)(=O)c3cn(C)cn3)cc2C(=O)N([C@@H](C)CO)C[C@@H]1C	-2	-8	/	3	0
COc1ccc2c3c(n(C)c2c1)[C@@H](CO)N(Cc1ccc2c(c1)OCO2)CC31CN(C(=O)c2ccc3c(c2)OCO3)C1	/	11	/	2	0
O=[N+]([O-])c1ccc(O)c(/C=N/n2cnc3ccccc32)c1	-10	70*	-5	6	0
N=C1/C(=C/c2ccco2)C(=O)N=C2SC(CC(=O)N3CCCC3)=NN12	1	6	-3	51*	0
N#C[C@@H]1[C@@H](c2ccc(-c3ccc(F)cc3)cc2)[C@H](CO)N1c1nc(-c2ccccc2)cs1	-4	61*	/	-1	0
Cc1ccc2nc(-c3ccc(O)c(O)c3)cn2c1	13	-2	-20	38*	0
CC(C)NC(=O)N[C@H]1C=C[C@H](CC(=O)NC2Cc3ccccc3C2)O[C@@H]1CO	2	7	/	-1	0
COCCCn1c(=N)c(C(=O)NC2CCCCC2)cc2c(=O)n3ccccc3nc21	/	/	43*	/	/
C[C@@H]1CN([C@H](C)CO)C(=O)c2cc(NC(=O)CCC(F)(F)F)ccc2O[C@@H](C)CCCCO[C@H]1CN(C)Cc1ccc(Cl)c(Cl)c1	/	71*	/	-1	0
O=C(Nc1sc2c(c1C(=O)O)CCC2)C(=O)N1CCOCC1	-5	2	-7	37*	0
C[C@@H]1CN([C@H](C)CO)C(=O)Cc2cc(NC(=O)NC3CCCCC3)ccc2O[C@@H]1CN(C)C(=O)Nc1ccccc1	/	-9	/	-1	-1
Cn1c(=O)c2nc(-c3ccccc3)c(-c3ccccc3)nc2n(C)c1=O	0	-2	4	1	0
COc1ccc(NC(=O)Nc2ccc3c(c2)C(=O)N([C@H](C)CO)C[C@H](C)[C@H](CN(C)C(=O)C2CCCCC2)OCCCC[C@H](C)O3)cc1	/	7	/	0	0
CCC(=O)N1CC2(CCN(Cc3ccc(Cl)cc3)CC2)c2c(n(C)c3cc(OC)ccc23)[C@H]1CO	11	-1	/	-1	0
OC[C@@H]1[C@@H](c2ccccc2)C2(CN(CC3CCOCC3)C2)N1Cc1nccs1	-3	51*	/	0	0
S=c1[nH]nc(-c2ccccc2)n1/N=C/C=C/c1ccco1	12	8	-15	13	0
COc1ccc2c3c([nH]c2c1)[C@@H](CO)N(Cc1ccccc1)CC31CN(S(=O)(=O)c2ccc(C)cc2)C1	/	20*	/	0	0
COc1ccc(-c2cnc3c(c2)C(=O)N([C@@H](C)CO)C[C@H](C)[C@H](CN(C)C(=O)C2CCCCC2)O3)cc1	/	3	/	8	-1
O=C1Nc2ccccc2C1(O)c1ccccc1O (stereo not drawn)	0	1	-14	6	0
SMILES	FN deposition inh	DENV2 CPE rescue	CaV13 ICDI inh	Casp6 inh	XiGFP reactiv
CCCN1C[C@H](C)[C@@H](OC)CN(C)C(=O)c2cc(NC(=O)Nc3ccccc3F)ccc2OC[C@@H]1C	8	-1	/	/	0
C[C@H](CO)N1C[C@H](C)[C@@H](CN(C)C(=O)c2ccc(N3CCN(C)CC3)cc2)OCc2cn(nn2)CCCC1=O	-4	13	-5	-5	0
N#C[C@H]1[C@@H](c2ccc(C#Cc3ccc(F)cc3)cc2)[C@H](CO)N1C(=O)C1CCCC1	-16	-4	/	1	0
Nc1c(C(=O)Nc2ccc(S(=O)(=O)N3CCCC3)cc2)sc2nc3cc4c(cc3cc12)CCC4	-3	/	-3	/	63*
COc1cccc(-c2ccc(C3[C@H]4CNC[C@@H]3N4C(=O)Nc3ccccc3F)cc2)c1 (stereo partly drawn)	-12	8	/	/	0
N#C[C@@H]1[C@H](c2ccccc2-c2cccc(F)c2)[C@@H](CO)N1C(=O)NC1CCCCC1	-2	/	/	/	0
O=c1ccc2cc3c4c(c2o1)CCCN4CCC3	14	-2	32*	2	0
O=S(=O)(c1ccc(F)cc1)N1CC[C@@H]2[C@H](CO)Nc3ccc(C#CC4CCCCC4)cc3[C@@H]21	-5	-3	/	-1	0
CCOc1ccc(NS(=O)(=O)c2cc(C(=O)N3CCC3)ccc2Cl)cc1	/	47*	-6	0	0
COc1ccc(CNC(=O)C2CCCN2S(=O)(=O)c2ccc(C)cc2)cc1 (stereo not drawn)	20	/	-3	/	/
C[C@@H]1CN([C@@H](C)CO)C(=O)Cc2cc(NC(=O)Nc3ccc(F)cc3)ccc2O[C@@H]1CN(C)C(=O)Nc1ccc2c(c1)OCO2	2	-5	/	-3	-1
Cc1[nH]ncc1Nc1c(C(C)C)cccc1C(C)C	9	-3	-6	55*	0
COc1ccc(/C=N\NC(=O)c2cc(O)c(O)c(O)c2)cc1COc1ccc(C(=O)OCC(C)C)cc1	8	2	-4	44*	0
COc1ccc(NC(=O)N(C)C[C@@H]2Oc3c(NC(=O)Nc4ccc5c(c4)OCO5)cccc3C(=O)N([C@H](C)CO)C[C@@H]2C)cc1	/	4	/	-1	0
CC(=O)Nc1ccc(NC(=O)COC(=O)c2ccc([N+](=O)[O-])o2)cc1	2	-9	-5	54*	0
C[C@@H]1CN([C@H](C)CO)C(=O)c2cccc(NS(=O)(=O)c3ccc(F)cc3)c2O[C@@H]1CN(C)C(=O)Nc1cccc2ccccc12	-5	-1	/	8	0
Cc1c(C(=O)NCc2ccc3c(c2)OCCO3)sc(=O)n1Cc1ccccc1F	5	-5	73*	-2	0
CCCN1Cc2cccc(C(=O)Nc3ccc(C)cc3)c2C1=O	-4	/	/	/	/
